Laboratory results from the EternaBench riboswitch data.

Test system: MS2 coat protein
Assay: apparent Kd, MS2 coat protein; higher = weaker binding; RNA-MaP array; FMN 200 µM where present
In short: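 Apparent Kd: the median of filtered binding-curve fits from single clusters. Designs were transcribed on Illumina sequencing-chip clusters by stalled E. coli RNA polymerase and titrated with SNAP-549-labelled MS2 coat protein from 0.7 or 1.5 nM, doubling to 3 µM, in 100 mM Tris-HCl pH 7.5, 80 mM KCl, 4 mM MgCl2, BSA, DTT, yeast tRNA and Tween-20. Each series ran without and then with constant ligand, and green signal was normalised to red-channel RNA signal and control-cluster median Fmax.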

[1] = designed as: OFF switch for flavin mononucleotide, no ligand
[2] = ligand present: flavin mononucleotide, designed as: OFF switch for flavin mononucleotide
[3] = designed as: ON switch for flavin mononucleotide, no ligand
[4] = ligand present: flavin mononucleotide, designed as: ON switch for flavin mononucleotide

Row | Sequence | apparent Kd [1] [nM] | apparent Kd [2] [nM] | apparent Kd [3] [nM] | apparent Kd [4] [nM]
1 | CCUUUGAAGAUCCUAGUUUUCGACAUGAGGAUCACCCAUGUGCAGGAUAUCGUGCCAGUGCUGUGCGAGAAGGGCAGUCUCUGC | 63.2 | 70.9 |  | 
2 | AGCAGUACAGGAUAUACAUGAGGAUCACCCAUGUGAAAAUUAAGUGGCGUACCACAAAGUAGAAGGGUACUGCA | 32 | 117 |  | 
3 | UUUUUGUGAGGAUAUUAGUAGUAAAUAAAUAAAAUUAUUACUGAGAAGGCACAUGAGGAUCACCCAUGUUCCUU | 14.8 | 68.1 |  | 
4 | AACCUAUUACAGAAGGCCAGCUACAUGAGGAUCACCCAUGUCGAGUCAUGGAGGAUAUGUAGUAAUUCACUCACAGAUGAGUAC |  |  | 28.9 | 5.78
5 | UGUCGUGUUCGAGGAUAUGAAACUAGGCCGGGCACUGUACACCCGCCUGUCUCAGAAGGCGGACAUGAGGAUCACCCAUGUAAA | 294 | 22.1 |  | 
6 | ACAUGAGGAUCACCCAUGUAUUACAUGGUUAAGUUUAUUAACAGAAGGCGAAAUUACCACUUGGUCGAGGAUAUGUAUUCUAUU | 40.3 | 40.7 |  | 
7 | GCACUUAAAAUUGAACCGUUUCGAACAUGAGGAUCACCCAUGUAGGAUAUGCUAAUAGUAUUGAAGCAGAAGGACAAUAAGUGC | 6.17 | 5.99 |  | 
8 | UUUAUUUUUACAGGAUAUCAUCUAUAUAUCACAUGCACAUGUUUACAUGAGGAUCACCCAUGUUUUGAGAAGGGUAAUGAAACA |  |  | 79.6 | 59
9 | UUGAUUAUACAAGGAUAUCAAUUGUAUACAAGUCUUACAUGAGGAUCACCCAUGUUAAAUUUUUUUGAGAAGGUGUGUUGUCAG |  |  | 33.9 | 28.5
10 | AUGUGGUGCGUAGGAUAUCAUUGAGGGAAACCCUGAGAAGGACGUGAGGACAUGAGGAUCACCCAUGUGGAUCACCCAUGUCAU | 196 | 253 |  | 
11 | AUCUAAGAAUUAAUUGUGACUGACAGAAGGCAAUAGAAUGAGACCGACAUGAGGAUCACCCAUGUUGAGGAUAUGUCUUGCUAC | 6.53 | 6.74 |  | 
12 | CUAUUUUGUGCCUCAUGUACAUGAGGAUCACCCAUGUUAACUUAGGAUAUAUUUAUAUUGUUAGAGUAGAAGGAAGUACAAUUU | 30.2 | 27.1 |  | 
13 | GGAUAGGACAGAGGAUAUACGUGCUAGAGCUACUAGCAAAAUUUCCUCACAUGAGGAUCACCCAUGUAGAAGGCUGUCCUAUCG | 15.6 | 463 |  | 
14 | UAUAUAUAGUAAGGAUAUGUAUUAAUUUUAUAAACAGAAGGUACUGACAUGAGGAUCACCCAUGUUUUAGUGUGGGCAUGUAGA | 102 | 169 |  | 
15 | CGUUUCAUGUCAGGAUAUCCGCGCAGCUUUACGCACGAUAUAAGGGAGCUUGGAGAAGGGACAUGAGGAUCACCCAUGUGCCUC | 8.6 | 12.4 |  | 
16 | GGAUCGAAUGUGAGGAUAUGCUGGUCCUUGGAUCAGCAGAAGGCACAUGAGGAUCACCCAUGUGACUAAGAUCC | 32.7 | 248 |  | 
17 | UUAAUUAAUUAAUUAUACAUGAGGAUCACCCAUGUAAGUGAUCAGGAUAUCAGCUCGUGUAGAGCUGAGAAGGGAUACAUGUAA |  |  | 194 | 102
18 | AUUACGUCAGGAUAUCUGAUGUCUAACUUCGGUUAGACAUCAGAGAAGGGACAUGAGGAUCACCCAUGUAAUAG | 54.5 | 56.2 |  | 
19 | AUGGAUAUCACAGGAUAUGAUAUGGAUACCAUAUCAGAAGGGUGAUCCAUCCUAUGUAAAUACAUGAGGAUCACCCAUGUGUCC |  |  | 15.1 | 31.6
20 | GGUUUGCGGCAGGAUAUCCAUCCGCGGUGUGGUGGAGAAGGGCUGACAUGAGGAUCACCCAUGUGCGUCCUGGG | 33.8 | 71.7 |  | 
21 | GCGAUGAUCGAGAAGGCCACUACAUGAGGAUCACCCAUGUCGUGGUGUAUUGGAGGAUAUCGAUCGGCGUCUCAUGAGGACAUA | 4.65 | 5.78 |  | 
22 | UUGAAUUGAAACAUGAGGAUCACCCAUGUGUCAUAAUUGACAUAGGAUAUGUUUAUACUUUUAAAACAGAAGGAUGACGAUACU |  |  | 14.1 | 9.68
23 | ACAUUUAAUACAGGAUAUGUUAGUAUACAGUAGAUUGGUUAUUACAUAAUAACAGAAGGGUAGAACAUGAGGAUCACCCAUGUA |  |  | 217 | 106
24 | UAUAUAUAGGCAGGAUAUACAUGAAUAUAUAUGAUGUAGUAUGAUGUAACAUGAGGAUCACCCAUGUAGAAGGGCCAAUAUAUA | 48 | 152 |  | 

Row | Sequence | apparent Kd [1] [nM] | apparent Kd [2] [nM] | apparent Kd [3] [nM] | apparent Kd [4] [nM]
25 | GUAGAGUAAGGAUAUCAAGAAUAGGAUAGAAUGGUUAGAAUUGAGAAGGUACAUGAGGAUCACCCAUGUAAUGU | 20.9 | 21 |  | 
26 | CUAUCAAGCAAGGAUAUGCAAUUUAUUAUUUAUGCAGAAGGUGCAACAUGAGGAUCACCCAUGUUUCUGGGUUU | 51.5 | 91.5 |  | 
27 | GUAUCGUGAGGAUAUCAUGAUUGACUUAAUUUAUGUCAGCGUGAGAAGGCACAUGAGGAUCACCCAUGUGAUUA | 22.8 | 54.8 |  | 
28 | UGUCGGUAGUAGAAGGGUAAGACAUGAGGAUCACCCAUGUGAUUUGGGUAUACAGGAUAUGCUUAUAUAUAAGAUUAAAUUAUU | 674 | 470 |  | 
29 | ACUAUACGAGGAUAUACUGUCGGGCCUCGGACAUAAAUAAGACAUGAGGAUCACCCAUGUAGAAGGCGUUUACU | 25.6 | 46 |  | 
30 | CGUAUUAUUCAGAAGGCACUUCUCAUGUUACAUGAGGAUCACCCAUGUUUGUGAGGAUAUGAAUAUAGUUGUUGGUGUAUUAUA | 7.25 | 8.59 |  | 
31 | AUAGCAUACCGAGGAUAUUCAUAUAAUAAAUAAACAUGAGGAUCACCCAUGUGGCGAAAGCCUAGGGAGAAGGCGGAAUGCUAU |  |  | 204 | 24.1
32 | AUCUCCUCUGUCAGGAUAUAUAAACUGUUGCAGUGGUAGAAGGGACAUGAGGAUCACCCAUGUAAUAUAAAUAA | 25.6 | 71.5 |  | 
33 | AGCUGGAGAGGAUAUACGUAAGUGAAAAAAGUCUGAUAACUACAUGAGGAUCACCCAUGUAGAAGGCUCUGGCA | 19.3 | 33.2 |  | 
34 | CGCAACAUACAGAAGGAGUAAUUUAGAAGUGUACUAGGAUAUGUUUACAUGAGGAUCACCCAUGUCGAUGGGUAAAUAGUUGCG | 988 | 437 |  | 
35 | GUAGCAUACCGAGGAUAUUCAGAUAAUAAAUAAACAUGAGGAUCACCCAUGUGGCGAAAGCCUAGGGAGAAGGCGGAAUGCUAC |  |  | 77 | 20.6
36 | ACAAGAUCAGGAUAUACAUGAGGAUCACCCAUGUAUUUCAAAAAGGGACUUUCUUAAUGUAGAAGGGAUCUUGU | 22.5 | 94.4 |  | 
37 | AGUUAUUCAGGAUAUGGUGUGUUAUACAUGAGGAUCACCCAUGUAGAUCCUGGUUAGGCCUCAGAAGGGAAUGUUA | 190 | 190 |  | 
38 | UUGGCGCGAUCCUGGGUCUCACAUGAGGAUCACCCAUGUAGAGAGGAUAUGCAUAGGGCCCAAUGGCAGAAGGCUCUACAUGAG | 91.4 | 57.2 |  | 
39 | UUAAAUCGAAACAUGAGGAUCACCCAUGUGUUGUGGUUAAUAUAGGAUAUGUGUAUACUUUUAUGACAGAAGGAUGAUAAUACU |  |  | 15.5 | 12.6
40 | GGUACUCAAAGAGUACCAAUACGAACAUGAGGAUCACCCAUGUAGGAUAUUCUACUCAAAGAGUAGCAGAAGGACAUGUGCCUA | 10.8 | 13.1 |  | 
41 | AAUUUACAUGAGGAUCACCCAUGUCAGGAUAUGGUUUUAUUUUUUUCUUUUCUUGAUUCCAGAAGGGACAGCUA | 127 | 68.3 |  | 
42 | UGUGUGUGGCAGGAUAUUCCGGUCGUUGGUCGGGAAGAAGGGUCUACAUGAGGAUCACCCAUGUGACCGGUUGA | 27 | 27.5 |  | 
43 | UUCAUGUGAGGAUAUAAAAUGAAUAUAAAUUAUUAUCUUGAUUAGAAGGCACAUGAGGAUCACCCAUGUCUGAA | 33.1 | 47.9 |  | 
44 | GUCAGCUCGUGAGGAUAUACAACACUGCUUCGGCAGUGUAUUAAUAUCACAUGAGGAUCACCCAUGUAGAAGGCACGAGCUGAU | 5.07 | 5.81 |  | 
45 | CCUGGCACAUAGAAGGGUACAUGGCCUCUGCUACAUGAGGAUCACCCAUGUGCAGGAUAUGUGUGCCAGACUAUGCCGGUGUAA | 20.2 | 16.1 |  | 
46 | AAAACUCACGUAGGAUAUCAUUCCUUAAGGUAGUGAGAAGGACGUGACUACAUGUCCUAAAACAUGAGGAUCACCCAUGUAGGC | 33.5 | 26.5 |  | 
47 | GUUGAUGGAGGAUAUACUGCAGUGAUUGGCAAGAAUCCAGCACAUGAGGAUCACCCAUGUAGAAGGCCAUAACA | 25.8 | 63.5 |  | 
48 | ACGGUGGUCACAGGAUAUCCGGCCCGCGGGCCUGGAGAAGGGUGACUCAGAACCACAUGAGGAUCACCCAUGUGCCUUGCCGUA |  |  | 250 | 48.7
